From ChEMBL document CHEMBL3407377, “Synthesis and pharmacological evaluation of benzannulated derivatives as potent and selective sigma-1 protein ligands” (Eur J Med Chem, 2015)

Experiments:
[1] = target: Sigma non-opioid intracellular receptor 1 (Homo sapiens, UniProt Q99720); experiment: Displacement of [3H](+)Pentazocine from sigma 1 receptor in human Jurkat cells after 120 mins by liquid scintillation counting analysis; assay type: cell-based
[2] = Cytotoxicity against human SH-SY5Y cells assessed as cell viability after 72 hrs by MTT assay; assay type: cell-based
Outline: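 Human neuroblastoma SY5Y cells were exposed to a range of concentrations up to 100 μM. Viability was read by colorimetric MTT assay, and the IC50 was taken from it.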

[3] = Ratio of IC50 for human SY5Y cells to Ki for sigma 1 receptor in human Jurkat cells
Outline: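 Selectivity index was calculated as the SY5Y cytotoxicity IC50 divided by the S1R Ki. The IC50 came from a colorimetric MTT viability assay on human neuroblastoma SY5Y cells dosed up to 100 μM. The Ki came from [3H](+)-pentazocine competition binding on Jurkat cell membranes.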

Jurkat = experiment: Selectivity ratio of Ki for sigma2 receptor in human Jurkat cells to Ki for sigma1 receptor human Jurkat cells; assay type: cell-based
Outline: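 Both affinities came from radioligand competition on Jurkat cell membranes. S1R used [3H](+)-pentazocine. S2R used [3H]-DTG with excess unlabelled (+)-pentazocine. Ki values were derived from IC50s, and the ratio was calculated as Ki(S2R)/Ki(S1R).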

Chain of Sigma non-opioid intracellular receptor 1 (Q99720 whole entry): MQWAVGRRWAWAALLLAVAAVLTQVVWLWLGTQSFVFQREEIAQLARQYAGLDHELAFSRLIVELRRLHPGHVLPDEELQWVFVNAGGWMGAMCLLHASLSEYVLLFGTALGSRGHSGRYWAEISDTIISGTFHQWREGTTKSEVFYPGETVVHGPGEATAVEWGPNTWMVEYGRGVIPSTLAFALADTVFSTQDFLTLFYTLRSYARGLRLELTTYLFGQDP

Structure (SMILES) | Ki [1] | IC50 [2] | Ratio [3] | Ratio Ki (Jurkat)
O=C1COc2ccc(Br)cc2N1CCCN1Cc2ccccc2C1 | > 0.1 µM | > 100 µM | – | –
CN(CCCN1C(=O)COc2ccc(Br)cc21)Cc1ccccc1 | > 0.1 µM | 13.4 µM | – | –
O=c1sc2ccccc2n1CCCN1Cc2ccccc2C1 | 0.0303 µM | > 100 µM | >3000 | –
CN(CCCN1C(=O)[C@@H]2Cc3ccccc3CN2C1=O)Cc1ccccc1 | – | > 100 µM | – | –
CN(CCCn1c(=O)sc2ccccc21)Cc1ccccc1 | 0.0103 µM | 10 µM | 973 | –
CN(CCCn1c(=O)oc2ccccc21)Cc1ccccc1 | > 0.1 µM | > 100 µM | – | –
Cc1nc2ccccc2n1CCCN(C)Cc1ccccc1 | > 0.1 µM | 50.2 µM | – | –
CN(CCCn1c(=O)oc2ccc(Cl)cc21)Cc1ccccc1 | 0.0064 µM | > 100 µM | 15500 | 16
CN(CCCn1c(=O)n(C)c2ccccc21)Cc1ccccc1 | > 0.1 µM | 73.8 µM | – | –
Cn1c(=O)n(CCCN2Cc3ccccc3C2)c2ccccc21 | > 0.1 µM | > 100 µM | – | –
O=c1oc2ccccc2n1CCCN1Cc2ccccc2C1 | > 0.1 µM | > 100 µM | – | –
O=c1oc2cc(Br)ccc2n1CCCN1Cc2ccccc2C1 | > 0.1 µM | > 100 µM | – | –

Continued by falling Ki [1], values first:

Ki [1] | Structure (SMILES) | IC50 [2] | Ratio [3] | Ratio Ki (Jurkat)
0.0057 µM | O=c1sc2cc(Br)ccc2n1CCCN1Cc2ccccc2C1 | 31.4 µM | 5471 | –
0.0053 µM | O=C1[C@@H]2Cc3ccccc3CN2C(=O)N1CCCN1Cc2ccccc2C1 | – | – | 78
0.0047 µM | CN(CCCn1c(=O)sc2ccc(Cl)cc21)Cc1ccccc1 | 9.9 µM | 2124 | 35
0.0031 µM | CN(CCCn1c(=O)sc2ccc(Br)cc21)Cc1ccccc1 | 26.5 µM | 8417 | 35
0.0022 µM | CN(CCCN1C(=O)CSc2ccc(Br)cc21)Cc1ccccc1 | 18.7 µM | 8631 | 22
0.0012 µM | CN(CCCn1c(=O)oc2ccc(Br)cc21)Cc1ccccc1 | 14.2 µM | 11463 | 13
0.0009 µM | CN(CCCn1c(=O)oc2cc(Br)ccc21)Cc1ccccc1 | 58.8 µM | 63291 | 37
0.0006 µM | CN(CCCn1c(=O)sc2cc(Br)ccc21)Cc1ccccc1 | 13.2 µM | 23250 | 48
